Data: ChEMBL document CHEMBL1649314, “Experimental murine scedosporiosis: histopathology and azole treatment” (2010)
Activity calls are given as the source filed them.

What was measured:
[1] = system: Scedosporium apiospermum; test: Antifungal activity against Scedosporium apiospermum IHEM 14464 infected in immunosuppressed OF1 mouse assessed as prolonged survival of mouse at 10 mg/kg, po BID administered 24 hrs postinfection for 10 days measured after 20 days; assay type: functional, organism-based; set-up: dose 10 mg/kg
How it was run: (§1)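 Male OF1 mice, groups of 10, immunosuppressed 1 day before infection with cyclophosphamide 200 mg/kg i.p. plus 5-fluorouracil 150 mg/kg i.v. Infected i.v. via tail vein with 1 × 10^4 CFU in 0.2 ml saline. Oral treatment began 24 h post-challenge for 10 days. Mice checked daily for 20 days. Survival by Kaplan-Meier, compared by log rank test.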

[2] = system: Scedosporium apiospermum; test: Antifungal activity against Scedosporium apiospermum CBS 117407 infected in immunosuppressed OF1 mouse assessed as prolonged survival of mouse at 20 mg/kg, po BID administered 24 hrs postinfection for 10 days measured after 20 days; assay type: functional, organism-based; set-up: dose 20 mg/kg; how it was run: as §1
[3] = system: Scedosporium apiospermum; test: Antifungal activity against Scedosporium apiospermum CBS 117407 infected in immunosuppressed OF1 mouse assessed as reduction in brain fungal burden at 20 mg/kg, po BID administered 24 hrs postinfection for 10 days measured after 20 days; assay type: functional, organism-based; set-up: dose 20 mg/kg
[4] = system: Scedosporium apiospermum; test: Antifungal activity against Scedosporium apiospermum IHEM 14464 infected in immunosuppressed OF1 mouse assessed as reduction in kidney fungal burden at 10 mg/kg, po BID administered 24 hrs postinfection for 10 days measured after 20 days; assay type: functional, organism-based; set-up: dose 10 mg/kg
[5] = system: Scedosporium boydii; test: Antifungal activity against Scedosporium boydii FMR 8627 infected in immunosuppressed OF1 mouse assessed as reduction in kidney fungal burden at 20 mg/kg, po BID administered 24 hrs postinfection for 10 days measured after 20 days; assay type: functional, organism-based; set-up: dose 20 mg/kg
[6] = Antifungal activity against Scedosporium aurantiacum IHEM 15458 infected in immunosuppressed OF1 mouse assessed as prolonged survival of mouse at 10 mg/kg, po BID administered 24 hrs postinfection for 10 days measured after 20 days; assay type: functional, organism-based; set-up: dose 10 mg/kg; how it was run: as §1
[7] = system: Scedosporium apiospermum; test: Antifungal activity against Scedosporium apiospermum CBS 117407 infected in immunosuppressed OF1 mouse assessed as reduction in kidney fungal burden at 10 mg/kg, po BID administered 24 hrs postinfection for 10 days measured after 20 days; assay type: functional, organism-based; set-up: dose 10 mg/kg
[8] = system: Scedosporium boydii; test: Antifungal activity against Scedosporium boydii FMR 6694 infected in immunosuppressed OF1 mouse assessed as reduction in brain fungal burden at 40 mg/kg, po BID administered 24 hrs postinfection for 10 days measured after 20 days; assay type: functional, organism-based; set-up: dose 40 mg/kg
[9] = system: Scedosporium apiospermum; test: Antifungal activity against Scedosporium apiospermum IHEM 14464 by broth dilution method; assay type: functional
[10] = Antifungal activity against Scedosporium aurantiacum IHEM 15458 by broth dilution method; assay type: functional
[11] = system: Scedosporium apiospermum; test: Antifungal activity against Scedosporium apiospermum CBS 117407 infected in immunosuppressed OF1 mouse assessed as reduction in kidney fungal burden at 20 mg/kg, po BID administered 24 hrs postinfection for 10 days measured after 20 days; assay type: functional, organism-based; set-up: dose 20 mg/kg
[12] = system: Scedosporium boydii; test: Antifungal activity against Scedosporium boydii FMR 6694 by broth dilution method; assay type: functional
[13] = system: Scedosporium aurantiacum; test: Antifungal activity against Scedosporium aurantiacum IHEM 15458 infected in immunosuppressed OF1 mouse assessed as reduction in brain fungal burden at 40 mg/kg, po BID administered 24 hrs postinfection for 10 days measured after 20 days; assay type: functional, organism-based; set-up: dose 40 mg/kg
[14] = system: Scedosporium boydii; test: Antifungal activity against Scedosporium boydii FMR 8627 by broth dilution method; assay type: functional
[15] = system: Scedosporium boydii; test: Antifungal activity against Scedosporium boydii FMR 8627 infected in immunosuppressed OF1 mouse assessed as reduction in brain fungal burden at 40 mg/kg, po BID administered 24 hrs postinfection for 10 days measured after 20 days; assay type: functional, organism-based; set-up: dose 40 mg/kg
[16] = system: Scedosporium aurantiacum; test: Antifungal activity against Scedosporium aurantiacum IHEM 15458 infected in immunosuppressed OF1 mouse assessed as reduction in kidney fungal burden at 10 mg/kg, po BID administered 24 hrs postinfection for 10 days measured after 20 days; assay type: functional, organism-based; set-up: dose 10 mg/kg
[17] = system: Scedosporium apiospermum; test: Antifungal activity against Scedosporium apiospermum CBS 117407 by broth dilution method; assay type: functional
[18] = system: Scedosporium boydii; test: Antifungal activity against Scedosporium boydii FMR 6694 infected in immunosuppressed OF1 mouse assessed as prolonged survival of mouse at 20 mg/kg, po BID administered 24 hrs postinfection for 10 days measured after 20 days; assay type: functional, organism-based; set-up: dose 20 mg/kg; how it was run: as §1
[19] = system: Scedosporium boydii; test: Antifungal activity against Scedosporium boydii FMR 8627 infected in immunosuppressed OF1 mouse assessed as reduction in brain fungal burden at 20 mg/kg, po BID administered 24 hrs postinfection for 10 days measured after 20 days; assay type: functional, organism-based; set-up: dose 20 mg/kg
[20] = system: Scedosporium boydii; test: Antifungal activity against Scedosporium boydii FMR 6694 infected in immunosuppressed OF1 mouse assessed as reduction in kidney fungal burden at 10 mg/kg, po BID administered 24 hrs postinfection for 10 days measured after 20 days; assay type: functional, organism-based; set-up: dose 10 mg/kg
[21] = system: Scedosporium boydii; test: Antifungal activity against Scedosporium boydii FMR 8627 infected in immunosuppressed OF1 mouse assessed as prolonged survival of mouse at 10 mg/kg, po BID administered 24 hrs postinfection for 10 days measured after 20 days; assay type: functional, organism-based; set-up: dose 10 mg/kg
How it was run: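 Male OF1 mice were immunosuppressed 1 day before infection with cyclophosphamide 200 mg/kg i.p. plus 5-fluorouracil 150 mg/kg i.v. They were infected i.v. via a lateral tail vein with 1 × 10^4 CFU/mouse in 0.2 ml saline. Oral dosing was 10 or 20 mg/kg twice daily, or 20 or 40 mg/kg once daily (those mice and controls drank grapefruit juice from day −3). Dosing ran 24 h post-challenge for 10 days; 10 mice/group; observed daily to day 20; Kaplan-Meier with log rank test.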

[22] = Antifungal activity against Scedosporium aurantiacum CBS 116910 by broth dilution method; assay type: functional
[23] = Antifungal activity against Scedosporium aurantiacum IHEM 15458 infected in immunosuppressed OF1 mouse assessed as prolonged survival of mouse at 20 mg/kg, po BID administered 24 hrs postinfection for 10 days measured after 20 days; assay type: functional, organism-based; set-up: dose 20 mg/kg; how it was run: as §1
[24] = system: Scedosporium aurantiacum; test: Antifungal activity against Scedosporium aurantiacum CBS 116910 infected in immunosuppressed OF1 mouse assessed as reduction in brain fungal burden at 20 mg/kg, po BID administered 24 hrs postinfection for 10 days measured after 20 days; assay type: functional, organism-based; set-up: dose 20 mg/kg
[25] = system: Scedosporium boydii; test: Antifungal activity against Scedosporium boydii FMR 8627 infected in immunosuppressed OF1 mouse assessed as reduction in kidney fungal burden at 10 mg/kg, po BID administered 24 hrs postinfection for 10 days measured after 20 days; assay type: functional, organism-based; set-up: dose 10 mg/kg
[26] = system: Scedosporium boydii; test: Antifungal activity against Scedosporium boydii FMR 6694 infected in immunosuppressed OF1 mouse assessed as prolonged survival of mouse at 10 mg/kg, po BID administered 24 hrs postinfection for 10 days measured after 20 days; assay type: functional, organism-based; set-up: dose 10 mg/kg; how it was run: as §1
[27] = system: Scedosporium aurantiacum; test: Antifungal activity against Scedosporium aurantiacum IHEM 15458 infected in immunosuppressed OF1 mouse assessed as reduction in brain fungal burden at 20 mg/kg, po BID administered 24 hrs postinfection for 10 days measured after 20 days; assay type: functional, organism-based; set-up: dose 20 mg/kg
[28] = system: Scedosporium apiospermum; test: Antifungal activity against Scedosporium apiospermum IHEM 14464 infected in immunosuppressed OF1 mouse assessed as reduction in kidney fungal burden at 20 mg/kg, po BID administered 24 hrs postinfection for 10 days measured after 20 days; assay type: functional, organism-based; set-up: dose 20 mg/kg
[29] = system: Scedosporium apiospermum; test: Antifungal activity against Scedosporium apiospermum IHEM 14464 infected in immunosuppressed OF1 mouse assessed as reduction in brain fungal burden at 20 mg/kg, po BID administered 24 hrs postinfection for 10 days measured after 20 days; assay type: functional, organism-based; set-up: dose 20 mg/kg

CC[C@@H]([C@H](C)O)n1ncn(-c2ccc(N3CCN(c4ccc(OC[C@@H]5CO[C@@](Cn6cncn6)(c6ccc(F)cc6F)C5)cc4)CC3)cc2)c1=O [POSACONAZOLE]
active: Activity [1] | Activity [2] | Activity [3] | Activity [4] | Activity [5] | Activity [6] | Activity [7] | Activity [11] | Activity [13] | Activity [15] | Activity [16] | Activity [18] | Activity [19] | Activity [21] | Activity [23] | Activity [24] | Activity [25] | Activity [26] | Activity [27] | Activity [28] | Activity [29]
inactive: Activity [8] | Activity [20]
1 µg/mL: MIC [12] | MIC [14] | MIC [17]
32 µg/mL: MIC [22]
0.5 µg/mL: MIC [9]
2 µg/mL: MIC [10]
